Values after ≈ are worked out from the molar mass of the structure shown.
What was measured:
[1] = Half life in rat liver microsomes; assay type: ADME, microsome
[2] = test system: Mycobacterium tuberculosis; assay: Antimycobacterial activity against GFP expressing Mycobacterium tuberculosis H37Rv assessed as reduction in bacterial replication in culture broth medium; assay type: functional
Method in brief: (§1)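 H37Rv expressing GFP, grown either in liquid broth (extracellular) or inside macrophages (intracellular). The value is MIC80, the lowest concentration that inhibits growth by 80%, averaged from two independent measurements.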

[3] = Half life in human liver microsomes; assay type: ADME, microsome
[4] = test system: Mycobacterium tuberculosis; assay: Antimycobacterial activity against GFP expressing Mycobacterium tuberculosis H37Rv infected in mouse RAW264.7 cells assessed as reduction in bacterial replication after 5 days by confocal microscopic method; assay type: functional; conditions: 120 h; method in brief: as §1
[5] = Volume of distribution at steady state in mouse at 2 mg/kg, iv; assay type: ADME, organism-based; conditions: in vivo, read-out: Vdss
Method in brief: (§2)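 Mice received a single intravenous dose of 2 mg/kg or an oral dose of 10 mg/kg. Drug concentrations were measured in plasma, with sampling that extended to 24 h, and the pharmacokinetic parameters were derived from the plasma concentration–time profiles.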

[6] = Half life in mouse at 10 mg/kg, po; assay type: ADME, organism-based; conditions: in vivo; method in brief: as §2
[7] = Clearance in mouse at 2 mg/kg, iv; assay type: ADME, organism-based; conditions: in vivo; method in brief: as §2
[8] = Tmax in mouse at 10 mg/kg, po; assay type: ADME, organism-based; conditions: in vivo; method in brief: as §2
[9] = AUC (0 to infinity) in mouse at 10 mg/kg, po; assay type: ADME, organism-based; set-up: dose 10 mg/kg, route oral, time infinity; conditions: in vivo; method in brief: as §2
[10] = Cmax in mouse at 10 mg/kg, po; assay type: ADME, organism-based; set-up: dose 10 mg/kg, route oral; conditions: in vivo; method in brief: as §2
[11] = Half life in mouse at 2 mg/kg, iv; assay type: ADME, organism-based; conditions: in vivo; method in brief: as §2
[12] = Oral bioavailability in mouse at 10 mg/kg; assay type: ADME, organism-based; conditions: in vivo; method in brief: as §2

Structure (SMILES)	half-life [1] [min]	MIC80 [2] [µM]	half-life [3] [min]	MIC80 [4] [µM]	Vd [5] [L/kg]	half-life [6] [h]	clearance [7] [mL/min/kg]	Tmax [8] [min]	AUC(0-inf) [9] [µg·h/mL]	Cmax [10] [ng/mL]	half-life [11] [min]	bioavailability [12] [%]
CCc1nc2ccc(Cl)cn2c1C(=O)NCc1ccc2oc(-c3ccc(F)cc3)nc2c1	54.3	0.009 (≈ 0.00404 µg/mL)	25.6	0.003 (≈ 0.00135 µg/mL)	–	–	–	–	–	–	–	–
CCc1nc2cc(Cl)ccn2c1C(=O)NCc1ccc2ccccc2c1	6.3	0.12 (≈ 0.0437 µg/mL)	23.7	1 (≈ 0.364 µg/mL)	–	–	–	–	–	–	–	–
CCc1nc2cc(Cl)ccn2c1C(=O)NCc1ccc2oc(C3CCCCC3)nc2c1	9.5	0.082 (≈ 0.0358 µg/mL)	10.2	0.082 (≈ 0.0358 µg/mL)	–	–	–	–	–	–	–	–
CCc1nc2ccc(Cl)cn2c1C(=O)NCc1ccc2oc(-c3ccc(OC(F)(F)F)cc3)nc2c1	> 120	0.027 (≈ 0.0139 µg/mL)	> 120	0.009 (≈ 0.00463 µg/mL)	–	–	–	–	–	–	–	–
CCc1nc2cc(Cl)ccn2c1C(=O)NCc1ccc2oc(CN3CCOCC3)nc2c1	18.9	13.7 (≈ 6.22 µg/mL)	23.2	6.67 (≈ 3.03 µg/mL)	–	–	–	–	–	–	–	–
CCc1nc2ccc(Cl)cn2c1C(=O)NCc1ccc2oc(C)nc2c1	5.8	0.2 (≈ 0.0738 µg/mL)	32.2	0.082 (≈ 0.0302 µg/mL)	–	–	–	–	–	–	–	–
CCc1nc2cc(Cl)ccn2c1C(=O)NCc1ccc2oc(-c3ccc(F)cc3)nc2c1	> 120	0.082 (≈ 0.0368 µg/mL)	103	0.74 (≈ 0.332 µg/mL)	–	–	–	–	–	–	–	–
CCc1nc2ccc(Cl)cn2c1C(=O)NCc1ccc2c(c1)OCO2	2.1	0.082 (≈ 0.0293 µg/mL)	7.4	0.009 (≈ 0.00322 µg/mL)	–	–	–	–	–	–	–	–
CCc1nc2ccc(Cl)cn2c1C(=O)NCc1ccc2ccccc2c1	3.1	0.031 (≈ 0.0113 µg/mL)	6.9	0.062 (≈ 0.0226 µg/mL)	–	–	–	–	–	–	–	–
CCc1nc2cc(Cl)ccn2c1C(=O)NCc1ccc2oc(-c3ccc(OC(F)(F)F)cc3)nc2c1	> 120	0.009 (≈ 0.00463 µg/mL)	> 120	< 0.001	1.2	36.3	0.6	60	116	5560	1080	40.1
CCc1nc2ccc(Cl)cn2c1C(=O)NCc1ccc2oc(C3CCCCC3)nc2c1	5.2	0.082 (≈ 0.0358 µg/mL)	17	0.082 (≈ 0.0358 µg/mL)	–	–	–	–	–	–	–	–
CCc1nc2ccc(Cl)cn2c1C(=O)NCc1ccc2oc(CN3CCOCC3)nc2c1	14.1	2.67 (≈ 1.21 µg/mL)	17	2.22 (≈ 1.01 µg/mL)	–	–	–	–	–	–	–	–
CCc1nc2cc(Cl)ccn2c1C(=O)NCc1ccc2oc(C)nc2c1	10.3	1.53 (≈ 0.564 µg/mL)	> 120	0.74 (≈ 0.273 µg/mL)	–	–	–	–	–	–	–	–
NNC(=O)c1ccncc1 [ISONIAZID]	–	0.49 (≈ 0.0672 µg/mL)	–	0.2 (≈ 0.0274 µg/mL)	–	–	–	–	–	–	–	–
CCc1nc2ccc(Cl)cn2c1C(=O)NCc1ccc(N2CCC(c3ccc(OC(F)(F)F)cc3)CC2)cc1 [TELACEBEC]	–	0.004 (≈ 0.00223 µg/mL)	–	0.001 (≈ 0.000557 µg/mL)	–	–	–	–	–	–	–	–
